For 7 compounds, Activity and inhibition results are on record in ChEMBL document CHEMBL3751716, “Identification of 5-Methoxyflavone as a Novel DNA Polymerase-Beta Inhibitor and Neuroprotective Agent against Beta-Amyloid Toxicity” (J Nat Prod, 2015).

The source made the active and inactive calls. The rule behind the calls is not given here.

For series [1], the species on record is Mus musculus. Kind of series: Effect on cell cycle distribution in against mouse 92TAg cells assessed as cell accumulation at S-phase at 8 ug/ml incubated for 15 hrs by propidium iodide staining based cytofluorimetric analysis. The series is classed as functional. Summed up: (§1)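 Mouse embryonic fibroblasts (wild-type 92TAg; pol-β-null 88TAg) grown in DMEM with 10% FBS at 37 °C and 5% CO2. Synchronized in 0.2% FBS medium for 72 h, then returned to 10% FBS medium with compound for 15 h. Cell-cycle phase percentages scored by cytofluorimetry of propidium iodide-labeled cells. Experiments run at least in triplicate, one-way ANOVA.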

The species named for series [2] is Mus musculus. Kind of series: Effect on cell cycle distribution in against polymerase-beta knock out mouse 88TAg cells assessed as cell accumulation at S-phase at 8 ug/ml incubated for 15 hrs by propidium iodide staining based cytofluorimetric analysis. Format: functional. The gist of the method: as §1
A short description of series [3]: Cytotoxicity against mouse 88TAg fibroblasts assessed as compound level causing reduction of cell viability incubated for 2 hrs by MTT assay. The gist of the method:
(§2)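 Mouse embryonic fibroblasts, 92TAg (wild type) or 88TAg (pol-β null), were seeded 5 × 10^3/well and serum-deprived at treatment. Compound (5-60 μM) was given 2 h, then a 2 h MMS pulse (500 μM for 92TAg, 250 μM for 88TAg). After washout, compound was re-added and viability read 24 h from start by MTT (0.9 mg/mL, 2 h, 37 °C; DMSO lysis; A570). Means ± SEM, 3-9 determinations.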

The nature of series [4]: Cytotoxicity against Sprague-Dawley rat cortical neurons at 50 uM by MTT assay. Conditions: cortical neurone.
Series [5] addresses DNA polymerase beta (Homo sapiens) (UniProt P06746). To be noted: 50 uM.
Series [6] is described as follows: Cytotoxicity against mouse 88TAg fibroblasts assessed as reduction of cell viability at 60 uM incubated for 2 hrs by MTT assay. The gist of the method: as §2
The test system of series [7] is DNA polymerase beta (Mus musculus). Nature of the series: Inhibition of DNA polymerase-beta in mouse wild-type 92TAg cells assessed as increase in MMS toxicity at 1 to 60 uM incubated for 2 hrs prior to MMS challenge for 2 hrs followed by post wash compound addition measured after 24 hrs by MTT assay.

Regarding `C[C@@]1(CO)[C@H](O)CC[C@@]2(C)[C@H]1CC[C@H]1C[C@@H]3C[C@@]12CC[C@]3(O)CO`, the outcome in the series filed under Mus musculus [1] and in the series listed under Mus musculus [2] was Active.

For `Cc1ccccc1Nc1nc2ccc([N+](=O)[O-])cc2nc1Nc1ccccc1C`, in series [3], the Activity entry was “<= 90%”.

With `CC1(C)CC[C@]2(C(=O)O)CC[C@]3(C)C(=CC[C@@H]4[C@@]5(C)CC[C@H](O)C(C)(C)[C@@H]5CC[C@]43C)[C@@H]2C1` [OLEANOLIC_ACID], in series [4], the Activity entry was “Toxic”. Also, the inhibition result in series [5] is “Active”.

Consider `O=c1cc(-c2ccccc2O)oc2c1ccc1ccccc12`, for which the values for the Activity in series [3] and in series [6] were 10 µM and “<= 90%”, respectively.

Take `c1ccc2c(c1)c1ccccc1n2Cn1c2ccccc2c2ccccc21`: the Activity result in series [3] is “<= 90%”.

As for `CC1(C)NCCC12C(=O)N(Cc1ccccc1)c1ccccc12` (stereo unspecified), the Activity entry in series [3] is given as “Non-toxic”. In series [7], the inhibition entry is “inactive”.

For the compound `C[C@H](C(=O)O)c1cccc(C(=O)c2ccccc2)c1` [DEXKETOPROFEN], the Activity result in series [3] is reported as “Non-toxic”.
